Data as given in the RNAGym collection of RNA variant scans (doi:10.1126/science.aae0568).
This sample holds only a part of the variants without activity.

B1: tRNA (parent)
chain: GUUCCGUUGGCGUAAUGGUAACGCGUCUCCCUCCUAAGGAGAAGACUGCGGGUUCGAGUCCCGUACGGAACG

Variants of: B1
Experiment: yeast fitness relative to wild type (ratio to wild type); higher = fitter; tRNA-Arg(CCU), competitive growth, 37 C, YPD
Procedure, shortened: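 Amplicons of the tRNA-Arg(CCU) gene were sequenced, 100-nucleotide paired-end, from the start population and from each end population of a pooled yeast competition. The competition, in six parallel replicates, lasted 24 hours in YPD at 37°C. Fitness relative to wild type was calculated from changes in genotype frequencies. Genotypes had to have ≥ 100 starting reads, and estimates < 0.5 were set to 0.5.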

Variant | yeast fitness
A14G A15C G17A A69C A70G | 0.562
A14C U19A C22U A45C | ≤ 0.5
A14C U47C C55U G68C | ≤ 0.5
A14C G25C C27G C34U U35A G38A G56A U59G | ≤ 0.5
A14C G18A G50A G63C | ≤ 0.5
A14G A15C G67U | 0.62
A14C U26A C34U G50U C55G | ≤ 0.5
A14C G39C | 0.575
A14C U64A | 0.651
A14C U19C C27A G41C A42U C66U | 0.582
A14C G25C C62U | ≤ 0.5
A14C U19G U32A | ≤ 0.5
A14G A20U A36U G51C G52C | ≤ 0.5
A14C G41A | 0.553
A14C G58A C61A C62G | ≤ 0.5
A14G A21G C22U | 0.555
A14G A15U U35C | ≤ 0.5
A14C U16C A69U | ≤ 0.5
A14C U32G U64C | 0.532
A14G A15C U53G C60U | ≤ 0.5
A14C U26C A36G | ≤ 0.5
A14C G18A C29G A42C | ≤ 0.5
A14G A21G C27U A45C G48C C61G | ≤ 0.5
A14C U28A U54A C61G A69C | ≤ 0.5

Variant | yeast fitness
A14C G50A G63C | 0.522
A14G A20C A43U C55G | ≤ 0.5
A14C G17C C27U U47G | ≤ 0.5
A14C U19A A45U | ≤ 0.5
A14C G18C G41C | 0.662
A14C G17U C27U | 0.647
A14C G58C G68C | ≤ 0.5
A14C G56A A69C | 0.578
A14C G18A G44A U59C C66G | ≤ 0.5
A14C U16C C55U A70G | ≤ 0.5
A14G A20G U47A G58C | ≤ 0.5
A14C G41A A43C | ≤ 0.5
A14G A15U G25C | ≤ 0.5
A14C U59A | 0.746
A14C G17A G48C C55U G63U | ≤ 0.5
A14G A15C | 0.733
A14G A15G | 0.917
A14C U54G | ≤ 0.5
A14C U54C | 0.702
A14C U26A C34U C55G G68A | ≤ 0.5
A14C G25A C29G A45U C62A A70C | ≤ 0.5
A14C U28A A42U | ≤ 0.5
A14C U28A G44A C55A | ≤ 0.5
A14C C66G G68C | ≤ 0.5

Variant | yeast fitness
A14C U26A C29U C49U | ≤ 0.5
A14C U47A G52A | ≤ 0.5
A14C U59C C62A | ≤ 0.5
A14C G25C U47A C49U G63C | 0.561
A14C G25A A36C G44A | 0.571
A14C G25C U32A A43C G63A A69C | ≤ 0.5
A14C G50U | 0.708
A14C G50A | 0.612
A14G A21G U53C A57C A69U | ≤ 0.5
A14C G63A | 0.803
A14C G63C | 0.535
A14C G48A G58A | 1.04
A14G A20U U35C G38A A43C | 0.635
A14C G18A C30U C49A | ≤ 0.5
A14C U26C C29U A43G | 0.59
A14G A21C C34A U47C | ≤ 0.5
A14C G18A C22G A57U | ≤ 0.5
A14C C62G A70G | 0.632
A14C G67U | 0.678
A14G A15C U26C G51C | 0.512
A14G A21G C22U C27U A45C G48C C61G | ≤ 0.5
A14C C62U A69C | ≤ 0.5
A14G A15G A45U C62U | ≤ 0.5
A14C G18A G44A C66G | 0.56

Variant | yeast fitness
A14C U35A G50A A69U | ≤ 0.5
A14G A21U G23A A37U | ≤ 0.5
A14G A20U C22G A43G A69C | ≤ 0.5
A14C C62A | 0.65
A14G A15U C61U | ≤ 0.5
A14C G18A C31G C33U A37C A65U | ≤ 0.5
A14C U35C A65G | 0.525
A14G A21C C29A | 0.586
A14G A15U U28A C33G G41C G56A | 0.589
A14C G56A | 0.762
A14C G17C U26A G41C G44U | ≤ 0.5
A14C G25C G48A G50A | ≤ 0.5
A14C G44A C66U | ≤ 0.5
A14G A15G G56A | 0.567
A14G A15U G68U | ≤ 0.5
A14C C66A | 0.722
A14C C66U | 0.657
A14C C66G | 0.558
A14C U19C A20G G58A | ≤ 0.5
A14C U35C A57U | ≤ 0.5
A14C U47A | 0.701
A14G A20G C22G U59C A65U | ≤ 0.5
A14C G25C U47A | 0.608
A14G A15G A37G A45U C66U | ≤ 0.5

Variant | yeast fitness
A14C G23C A36U A70U | ≤ 0.5
A14C U19A A21C C34U G39A | 0.62
A14C U19G C31G C33U A42G U64C A65G | ≤ 0.5
A14C G23A C34A C49G | ≤ 0.5
A14G A15G G68C | 0.537
A14G A21C C30G C55G C66U G67A | ≤ 0.5
A14C G18A A42G G44A C66G | ≤ 0.5
A14C G25C G48A A69U | 0.553
A14C G58C G67A | ≤ 0.5
A14C G17U C22U C34U | ≤ 0.5
A14C U28A | 0.618
A14C U16A C27G C55U | 0.539
A14G A15U A45U | ≤ 0.5
A14G A20U A40G U54C | ≤ 0.5
A14G A15C C46A | 0.578
A14G A15C A21G C46A A69U | ≤ 0.5
A14C G25C A45G G48A | 0.534
A14C G52C C55G | 0.546
A14C U47C A70U | 0.614
A14C G25C C27G C34U U35A G38A A70G | ≤ 0.5
A14G A20C C22G C29U A69U | ≤ 0.5
A14C G25C C27G C34U U35A G38A U59A | ≤ 0.5
A14G A15G G44A | ≤ 0.5
A14C U16C A37G A40U G51C A69C | ≤ 0.5

Variant | yeast fitness
A14C U32G G56A | ≤ 0.5
A14C U16C A40U G51C A69C | 0.639
A14C U19C C34U | ≤ 0.5
A14C G18A G48A | ≤ 0.5
A14G A21C C33A A43U C62U | 0.558
A14C G23A C29U U35C C55G | 0.627
A14C U16A C24U U53C C60G | ≤ 0.5
A14C U19A A45C A65G | ≤ 0.5
A14C G17C A21G U32A C34U | ≤ 0.5
A14C U16C | 0.724
A14C U16G | 0.609
A14C U16A | 0.597
A14G A15U C30G | ≤ 0.5
A14G A21U G41C | ≤ 0.5
A14G A15U G67U | ≤ 0.5
A14C U19C A43C G44C G48A U59A C62U U64A | ≤ 0.5
A14G A20C C66U | 0.665
A14C G51A | 0.714
A14C U19A A20C G51A U59C | 0.645
A14C U26A C34A G44A G67C | ≤ 0.5
A14G A21G C27U A45C G48C | ≤ 0.5
A14C U19C A43C G44C G48A U59A U64C C66U | ≤ 0.5
A14G A21C A36C A43U C60A | 0.554
A14C U16A G41C G63C A65U | 0.586

Variant | yeast fitness
A14C G18A | 0.59
A14C G25A C66U | 0.541
A14G A21G A70U | 0.684
A14C G51A A69U A70G | ≤ 0.5
A14C G25A C33G A36U A45G G52C A70C | 0.556
A14G A21C C30G C55G G67U | 0.534
A14C U19A C49U C62G G63A | ≤ 0.5
A14C U32G | 0.752
A14G A21C A37G | 0.562
A14C U32G G39C | ≤ 0.5
A14G A20C A21U U28C | ≤ 0.5
A14G A20C C31U C46G | ≤ 0.5
A14C U19C C66U | 0.722
A14G A20U | 0.942
A14G A20C | 0.813
A14G A20G | 0.883
A14C U26G C29A A42C | ≤ 0.5
A14C U32G C34G A43U G58C G67U | ≤ 0.5
A14G A20C A57G | 0.677
A14C U19A G39C | ≤ 0.5
A14C G68A | 0.712
A14G A15G C33G C34U A43C C49G | ≤ 0.5
A14C U28G C55G G68C | ≤ 0.5
